Screening results (PubChem BioAssay)
Compounds with a hit are over-represented: about 2.3% of the library has one in this group of screens.
TAAR1 agonist: human TAAR1 agonism; Q96RJ0; CHO RD-HGA16 TAAR1, Fluo-8 calcium fluorescence; vehicle wells 0%, saturating PEA agonist 100%; activation, % at 3 µM; 0.99% of 360,000 active; AID 624467;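 active = activation above the mean activation of all test compounds in the run plus 3 SD, cut at about 38% in these data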
Target sequence (Q96RJ0 whole entry, looked up): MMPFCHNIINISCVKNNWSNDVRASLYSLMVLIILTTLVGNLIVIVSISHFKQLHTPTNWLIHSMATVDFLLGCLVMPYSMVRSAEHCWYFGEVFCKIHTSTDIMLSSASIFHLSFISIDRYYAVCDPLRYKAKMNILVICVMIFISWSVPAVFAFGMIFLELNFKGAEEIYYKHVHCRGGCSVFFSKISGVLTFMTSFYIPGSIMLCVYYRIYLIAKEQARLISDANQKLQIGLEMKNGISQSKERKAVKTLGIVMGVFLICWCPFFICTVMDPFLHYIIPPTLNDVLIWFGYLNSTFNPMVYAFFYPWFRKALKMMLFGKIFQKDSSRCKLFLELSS
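System: CHO-derived RD-HGA16 cells with stable Gα16 and human TAAR1. Times: 17-24 h plating, Fluo-8 75 min 37 °C, 30 min RT. Measured by: calcium-sensitive Fluo-8 signal, excitation 470-495, emission 515-575 nm. Read-out basis: % activation relative to PEA EC100 response. Control set: DMSO and PEA EC100. Repeats: no replicates (n 1).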
OXTR potentiator: potentiates the human oxytocin receptor response; P30559; CHO-OTR cells, Fluo-8 calcium fluorescence, potentiator mode; 0% = oxytocin EC15, 100% = EC100; activation, % at 3 µM; 0.061% of 320,000 active; AID 2445;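 active = activation above that plate's cutoff, the mean activation of tested compounds plus 3 SD, cut at about 6.6% in these data, passing the limit was not always enough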;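 note: 100% uses oxytocin at 75 nM as the full agonist control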
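Assay system: CHO cell line stably expressing human OTR | Also added: Oxytocin at about EC15, sub-maximal agonist stimulus | Times: Compound 6 min at room temperature before oxytocin, 100 s read | Measured by: Fluo-8 intracellular calcium fluorescence, ex 470-495, em 515-575 nm | Controls: EC15 oxytocin alone as 0%, 75 nM oxytocin as 100%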
V1aR counter: counter-screen for oxytocin receptor agonists: human V1a receptor agonists | CHO-V1R cells, Fluo-8 calcium fluorescence, agonist mode; 0% DMSO, 100% 3 nM vasopressin | activation, % at 3 µM | 0.25% of 320,000 active;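 active = activation above the mean activation of all tested compounds plus 3 SD, per screening run, cut at about 20% in these data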;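 note: signal is peak over basal fluorescence ratio across a 100 second FLIPR read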
OXTR agonist: agonists of human oxytocin receptor; AID 2435; CHO-OTR cells, Fluo-8 calcium fluorescence; normalized: DMSO 0%, oxytocin 100%; 0.32% of 320,000 active; P30559; activation, % at 3 µM;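 active = activation above the mean of all tested compounds plus 3 SD, cutoff set per screening run, cut at about 20% in these data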;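 note: peak over basal fluorescence ratio from a 100 s FLIPR kinetic read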
TAAR1 antagonist: human TAAR1 antagonism | CHO RD-HGA16 TAAR1, Fluo-8 calcium fluorescence, antagonist | inhibition, % at 3 µM | 1.5% of 360,000 active | AID 624466;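 active = inhibition above a per-plate cutoff, the mean inhibition of test compounds on that plate plus 3 SD, cut at about 49% in these data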;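 note: 0% = DMSO plus EC80 beta-PEA response and 100% = DMSO alone without agonist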
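Material: CHO RD-HGA16 cells bearing hTAAR1; compound dosing: one-point dosing, 3 µM nominal final; schedule: dye loading 75 min at 37 °C, then 30 min room temperature; measured by: calcium fluorescence with Fluo-8; control set: vehicle and agonist controls; replication: n of 1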
nonsel antag count: nonselective antagonist in TAAR1 antagonist counter-screen | shares compounds with TAAR1 antagonist | counterscreen cell line, calcium fluorescence, antagonist mode | inhibition, % at 3 µM | 77% of 2,400 active | AID 651780; in the data active = inhibition above about 22%;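 note: CHO-Ga16 host cells stimulated with ATP at an EC80 level; 0% = agonist EC80 plus vehicle and 100% = vehicle without agonist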
TAAR1 ant conf: human TAAR1 antagonism, confirmed; shares compounds with TAAR1 antagonist; TAAR1-expressing cells, fluorescence antagonist read-out; inhibition, % at 3 µM; 40% of 2,400 active; in the data active = inhibition above about 49%;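 note: CHO-Ga16 host cells challenged with agonist PEA near its EC80; 0% = agonist at EC80 plus vehicle and 100% = vehicle with no agonist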
Ga16 ag counter: counter-screen for TAAR1 antagonists: nonselective Ga16 agonists. shares compounds with TAAR1 antagonist. Ga16-expressing cells, calcium fluorescence, agonist counterscreen. activation, % at 3 µM. 18% of 2,400 active. AID 651953; in the data active = activation above about 12%;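 note: 0% = vehicle wells and 100% = saturating stimulus response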
TAAR1 ag counter: counter-screen for human TAAR1 antagonists: TAAR1 agonists. shares compounds with TAAR1 antagonist. hTAAR1 cell line, fluorescence activation, agonist mode. activation, % at 3 µM. 2% of 2,400 active; in the data active = activation above about 37%;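 note: CHO cells stably expressing TAAR1 with calcium dye readout; 0% = DMSO vehicle and 100% = full agonist response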
Starred values were filed as active, the others as inactive; . = not tested or not shown.

SMILES	TAAR1 agonist	OXTR potentiator	V1aR counter	OXTR agonist	TAAR1 antagonist	nonsel antag count	TAAR1 ant conf	Ga16 ag counter	TAAR1 ag counter
Cc1[nH]c2ccccc2c1/C=N/NC(=O)c1cccc([N+](=O)[O-])c1	5.6	-4.1	1.4	0.5	6.2	.	.	.	.
C=C(C)C(O)CC/C(C)=C/Cc1c(O)ccc(C(=O)/C=C/c2ccc(O)cc2)c1O (stereo unspecified)	9.0	-9.7	1.9	4.3	69.6*	28.5*	29.1	6.7	7.2
Cn1c(=O)cc2c3c(c(N4CCCCC4)ccc31)C(=O)c1ccccc1-2	-0.1	1.9	-0.7	-3.3	4.5	.	.	.	.
CCN(CC)S(=O)(=O)c1ccc(/C(O)=C(\C#N)c2nc3ccccc3n2C)cc1	34.6	-10.9	4.9	5.3	63.4*	35.1*	48.8*	12.6*	14.1
Cc1cccc(COCC(CC(C)C)N2CCN(C(=O)c3ccc(C(F)(F)F)cc3)CCC2=O)c1 (stereo unspecified)	1.7	-10.0	-0.4	-1.5	-3.7	.	.	.	.
CCSc1ccccc1C(=O)N1CCC2(CC1)CC(=O)c1ccccc1O2	16.5	-0.3	4.3	2.5	-11.1	.	.	.	.
COc1ccc(Cl)cc1Cn1c(C)c(C(=O)NCc2cccc(C(F)(F)F)c2)sc1=O	2.3	.	.	.	11.5	.	.	.	.
COc1ccc(N=Cc2c(O)n(-c3ccc(OC)cc3)c(=O)c3ccccc23)cc1	-1.7	-1.4	-0.5	0.4	-13.0	.	.	.	.
c1ccc2c(c1)CC(N1CCCCC1)c1ccccc1S2 (stereo unspecified)	-1.9	15.4	-1.6	-1.0	-17.4	.	.	.	.
Cc1ccc(Cl)cc1-c1cc(C(=O)NCc2ccc(C(F)(F)F)cc2)[nH]n1	34.7	.	.	.	76.7*	42.4*	65.8*	32.5*	58.0*
N#CC(C#N)=C1C=CC=CN1/C(=C\c1ccccc1Cl)C(=O)c1ccccc1	7.9	-4.8	0.6	-0.7	56.2*	49.0*	58.8*	6.0	2.3
C/C(=N\Nc1cc(C)nc(-c2ccccc2O)n1)c1ccccc1O	6.3	-2.4	-0.6	0.2	59.2*	29.6*	43.1	7.1	2.9
COc1ccc(NC(=O)CN(C)CC(=O)Nc2ccc3c(c2)CCC3)cc1	14.0	-7.5	1.5	-1.6	11.3	.	.	.	.
O=C1COc2ccc(C(=O)COC(=O)CCSc3ccc(Cl)cc3)cc2N1	13.7	-15.8	1.8	2.9	56.4*	36.6*	33.4	9.9	3.7
CC(C)Cn1c2c(c(=O)[nH]c1=O)C(C(F)(F)F)(C(F)(F)F)N=C(CCC1CCCCC1)N2	23.0	-6.6	10.8	0.5	7.4	.	.	.	.
Cc1ccc(NC(=O)c2ccccc2OCC(=O)Nc2ccccc2F)cc1S(=O)(=O)N(C)C	25.7	-11.2	2.7	0.9	68.5*	33.9*	51.6*	10.0	6.0
c1ccc(-c2ccc3c(n2)CCCN3Cc2ccccn2)cc1	-1.7	.	.	.	-7.2	.	.	.	.
Cc1[nH]c2nc3ccccc3n2c(=O)c1CCC(C)C	.	-11.6	0.1	-0.5	.	.	.	.	.
CCN(CC)C(=O)c1cccc(-c2csc(C(NC(C)=O)c3cccc(OC)c3)n2)c1 (stereo unspecified)	0.9	.	.	.	-5.4	.	.	.	.
Cc1ccccc1CSCCC(=O)NCCC1=CCCCC1	7.3	-11.3	-0.9	-0.7	52.9*	8.3	39.1	3.1	5.4
C/C(=N\NC(=O)c1ccccc1)c1ccccc1F	9.6	-3.8	0.6	0.5	7.8	.	.	.	.
CCOc1ccc2ncc(S(=O)(=O)c3ccccc3)c(N3CCC4(CC3)OCCO4)c2c1	4.0	0.7	-1.3	-2.4	49.1*	13.0	41.6	3.0	2.9
Cc1ccc(-c2cc(C(=O)N(C)CC(=O)Nc3ccccc3Br)c3ccccc3n2)o1	14.3	-8.7	-1.9	-0.9	66.4*	34.0*	49.6*	11.9*	13.2
